These results are taken from ChEMBL document CHEMBL4261601, “Discovery and lead identification of quinazoline-based BRD4 inhibitors” (Bioorg Med Chem Lett, 2018).

SMILES strings stand for the structures.

For the first data set, the target named is Bromodomain-containing protein 4 (Homo sapiens, UniProt O60885). In words: Displacement of biotinylated acetylated peptide from recombinant human partial length BRD4 long isoform bromodomain 1/2 (N44 to E460 residues) expressed in Escherichia coli BL21 measured after 1 hr by Bromoscan method.
Settings: not given
As to `COCCn1cc(-c2nc(NCc3cccc(Cl)c3)c3cc(-c4c(C)noc4C)ccc3n2)cn1`, the Kd amounted to 0.092 µM.

As to `CN(C)CCN1CCN(c2nc(NCc3cccc(Cl)c3)c3cc(-c4ccnc(O)c4)ccc3n2)CC1`, the Kd is 9.1 µM.

With `Cc1noc(C)c1-c1ccc2nc(N3CCN(C(=O)CN(C)C)CC3)nc(NCc3cccc(Cl)c3)c2c1`, the Kd stood at 0.03 µM.

With `Cc1noc(C)c1-c1ccc2nc(C(=O)NCc3cccnc3)nc(NCc3cccc(Cl)c3)c2c1`, the Kd is 0.056 µM.

As for `Cc1noc(C)c1-c1ccc2nc(C(=O)NC3CCN(C)CC3)nc(NCc3cccc(Cl)c3)c2c1`, the Kd turned out to be 0.08 µM.

`Cc1noc(C)c1-c1ccc2nc(N3CCN(CCN(C)C)CC3)nc(NC3(c4cccc(Cl)c4)CC3)c2c1`: the Kd stood at 0.086 µM.

Consider `Cc1noc(C)c1-c1ccc2nc(C(=O)NCc3cnn(C)c3)nc(NCc3cccc(Cl)c3)c2c1`, for which the Kd came to 0.059 µM.

With `Cc1noc(C)c1-c1ccc2nc(C(=O)NC3CCOCC3)nc(NCc3cccc(Cl)c3)c2c1`, the Kd came to 0.079 µM.

With `Cc1noc(C)c1-c1ccc2nc(N3CCN(CCN(C)C)CC3)nc(N[C@@H](CO)c3ccccc3)c2c1`, the Kd was found to be 0.13 µM.

As for `Cc1noc(C)c1-c1ccc2nc(N3CCN(CCN(C)C)CC3)nc(NCc3cncc(Cl)c3)c2c1`, the Kd was 0.079 µM.

Regarding `Cc1noc(C)c1-c1ccc2nc(N3CCN(CCN(C)C)CC3)nc(NCc3cccs3)c2c1`, the Kd came to 0.15 µM.

Consider `Cc1noc(C)c1-c1ccc2nc(N3CCN(CCN(C)C)CC3)nc(NCc3cccc(Cl)c3)c2c1`, for which the Kd is 0.056 µM.

Take `Cc1noc(C)c1-c1ccc2nc(N3CCCN(CCN(C)C)CC3)nc(NCc3cccc(Cl)c3)c2c1`: the Kd was found to be 0.15 µM.

Turning to `Cc1noc(C)c1-c1ccc2nc(N(C)CCN(C)C)nc(NCc3cccc(Cl)c3)c2c1`, the Kd was found to be 0.11 µM.

On to `Cc1noc(C)c1-c1ccc2nc(N3CCN(CCN(C)C)CC3)nc(N3CCCCC3c3ccccc3)c2c1` (stereo not given), for which the Kd turned out to be 0.06 µM.

Consider `Cc1noc(C)c1-c1ccc2nc(N3CCN(C)CC3)nc(NCc3cccc(Cl)c3)c2c1`, for which the Kd worked out at 0.14 µM.

On to `Cc1noc(C)c1-c1ccc2nc(N3CCN(CCN(C)C)CC3)nc(NCc3ccc(Cl)cc3)c2c1`, for which the Kd is 0.52 µM.

On to `Cc1noc(C)c1-c1ccc2nc(C(=O)Nc3cnn(C)c3)nc(NCc3cccc(Cl)c3)c2c1`, for which the Kd was 0.29 µM.

In the case of `Cc1noc(C)c1-c1ccc2nc(N3CCN(CCN(C)C)CC3)nc(NCc3cc(Cl)ccn3)c2c1`, the Kd stood at 0.11 µM.

As for `CN(C)CCN1CCN(c2nc(NCc3cccc(Cl)c3)c3cc(-c4ccn(C)c(=O)c4)ccc3n2)CC1`, the equilibrium dissociation constant (Kd) was determined as 7.1 µM.

For the compound `Cc1noc(C)c1-c1ccc2nc(-c3cnn(CCN(C)C)c3)nc(NCc3cccc(Cl)c3)c2c1`, the Kd came out at 0.056 µM.

As to `Cc1noc(C)c1-c1ccc2nc(N3CCN(CCN(C)C)CC3)nc(Nc3ccc(Cl)cc3)c2c1`, the Kd was 2.6 µM.

For the compound `CN(C)CCN1CCN(c2nc(NCc3cccc(Cl)c3)c3cc(-c4ccc(O)nc4)ccc3n2)CC1`, the Kd was found to be 0.55 µM.

In the case of `Cc1noc(C)c1-c1ccc2nc(N3CCN(CCO)CC3)nc(NCc3cccc(Cl)c3)c2c1`, the Kd worked out at 0.056 µM.

For the compound `Cc1noc(C)c1-c1ccc2nc(N3CCN(CCN(C)C)CC3)nc(N(C)Cc3cccc(Cl)c3)c2c1`, the Kd turned out to be 0.27 µM.

Take `Cc1noc(C)c1-c1ccc2nc(N3CCN(CCC(C)C)CC3)nc(NCc3cccc(Cl)c3)c2c1`: the Kd was 0.98 µM.

The test system of the next data set is MV4-11. Nature of the data set: Cytotoxicity against human MV411 cells after 72 hrs by CellTiter-Glo assay. The format is functional, cell-based. The settings on record: MV4-11, 72 h. (ATP-based viability assays read luminescence as a measure of living cells.)
For the compound `COCCn1cc(-c2nc(NCc3cccc(Cl)c3)c3cc(-c4c(C)noc4C)ccc3n2)cn1`, it took 1.87 µM to reach half-maximal inhibition (IC50).

As to `CN(C)CCN1CCN(c2nc(NCc3cccc(Cl)c3)c3cc(-c4ccnc(O)c4)ccc3n2)CC1`, the IC50 came out at 17.3 µM.

Turning to `Cc1noc(C)c1-c1ccc2nc(N3CCN(C(=O)CN(C)C)CC3)nc(NCc3cccc(Cl)c3)c2c1`, 1.23 µM corresponded to half-maximal inhibition (IC50).

On to `Cc1noc(C)c1-c1ccc2nc(C(=O)NCc3cccnc3)nc(NCc3cccc(Cl)c3)c2c1`, for which the IC50 turned out to be 1.43 µM.

`Cc1noc(C)c1-c1ccc2nc(C(=O)NC3CCN(C)CC3)nc(NCc3cccc(Cl)c3)c2c1` displayed an IC50 of 1.02 µM. The IC50 values of the last two compounds are within 1.5-fold of each other.

`Cc1noc(C)c1-c1ccc2nc(N3CCN(CCN(C)C)CC3)nc(NC3(c4cccc(Cl)c4)CC3)c2c1` had an IC50 of 1.6 µM. Compared with the last compound, the IC50 is about 1.6-fold higher.

As to `Cc1noc(C)c1-c1ccc2nc(C(=O)NCc3cnn(C)c3)nc(NCc3cccc(Cl)c3)c2c1`, the IC50 came out at 1.27 µM.

Take `Cc1noc(C)c1-c1ccc2nc(C(=O)NC3CCOCC3)nc(NCc3cccc(Cl)c3)c2c1`: half-maximal inhibition (IC50) was put at 2.84 µM.

Compound `Cc1noc(C)c1-c1ccc2nc(N3CCN(CCN(C)C)CC3)nc(N[C@@H](CO)c3ccccc3)c2c1` registered a 50% inhibitory concentration (IC50) of 2.1 µM.

`Cc1noc(C)c1-c1ccc2nc(N3CCN(CCN(C)C)CC3)nc(NCc3cncc(Cl)c3)c2c1` had an IC50 of 1.37 µM.

On to `Cc1noc(C)c1-c1ccc2nc(N3CCN(CCN(C)C)CC3)nc(NCc3cccs3)c2c1`, for which the IC50 was 1.62 µM.

The compound `Cc1noc(C)c1-c1ccc2nc(N3CCN(CCN(C)C)CC3)nc(NCc3cccc(Cl)c3)c2c1` returned an IC50 of 0.66 µM.

The compound `Cc1noc(C)c1-c1ccc2nc(N3CCCN(CCN(C)C)CC3)nc(NCc3cccc(Cl)c3)c2c1` displayed a half-inhibitory concentration (IC50) of 2.1 µM.

Turning to `Cc1noc(C)c1-c1ccc2nc(N(C)CCN(C)C)nc(NCc3cccc(Cl)c3)c2c1`, the midpoint of inhibition, the IC50, lay at 2.97 µM.

In the case of `Cc1noc(C)c1-c1ccc2nc(N3CCN(CCN(C)C)CC3)nc(N3CCCCC3c3ccccc3)c2c1` (stereo not given), the IC50 stood at 5.07 µM.

Take `Cc1noc(C)c1-c1ccc2nc(N3CCN(C)CC3)nc(NCc3cccc(Cl)c3)c2c1`: the IC50 was determined as 1.6 µM.

In turn, `Cc1noc(C)c1-c1ccc2nc(N3CCN(CCN(C)C)CC3)nc(NCc3ccc(Cl)cc3)c2c1` yielded a 50% inhibitory concentration (IC50) of 3.48 µM.

Consider `Cc1noc(C)c1-c1ccc2nc(C(=O)Nc3cnn(C)c3)nc(NCc3cccc(Cl)c3)c2c1`, for which the half-inhibitory concentration (IC50) came out at 3.59 µM.

With `Cc1noc(C)c1-c1ccc2nc(N3CCN(CCN(C)C)CC3)nc(NCc3cc(Cl)ccn3)c2c1`, the IC50 turned out to be 1.6 µM.

As to `CN(C)CCN1CCN(c2nc(NCc3cccc(Cl)c3)c3cc(-c4ccn(C)c(=O)c4)ccc3n2)CC1`, half-maximal inhibition (IC50) required 6.89 µM.

Regarding `Cc1noc(C)c1-c1ccc2nc(-c3cnn(CCN(C)C)c3)nc(NCc3cccc(Cl)c3)c2c1`, the midpoint of inhibition, the IC50, lay at 1.33 µM. Against the preceding compound, the IC50 is about 5.2-fold lower.

`Cc1noc(C)c1-c1ccc2nc(N3CCN(CCN(C)C)CC3)nc(Nc3ccc(Cl)cc3)c2c1` returned an IC50 of 1.51 µM.

Regarding `CN(C)CCN1CCN(c2nc(NCc3cccc(Cl)c3)c3cc(-c4ccc(O)nc4)ccc3n2)CC1`, half-maximal inhibition (IC50) was put at 6.07 µM.

`Cc1noc(C)c1-c1ccc2nc(N3CCN(CCO)CC3)nc(NCc3cccc(Cl)c3)c2c1` yielded an IC50 of 1.67 µM.

The compound `Cc1noc(C)c1-c1ccc2nc(N3CCN(CCN(C)C)CC3)nc(N(C)Cc3cccc(Cl)c3)c2c1` returned an IC50 of 5.5 µM.

On to `Cc1noc(C)c1-c1ccc2nc(N3CCN(CCC(C)C)CC3)nc(NCc3cccc(Cl)c3)c2c1`, for which the IC50 is 6.89 µM. The IC50 values of the last two compounds are within 1.5-fold of each other.

Test system in a further data set: not listed separately
In words: Half life in CD-1 mouse at 10 mg/kg, po. The following applies: in vivo. The format is ADME, organism-based. In a few lines: (§1)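 CD-1 mice (n = 3) received a single oral dose of 10 mg/kg. Plasma drug levels were followed over time to derive AUC0–∞, t1/2 and oral bioavailability (F%), the last relative to the iv arm.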
On to `Cc1noc(C)c1-c1ccc2nc(C(=O)NC3CCN(C)CC3)nc(NCc3cccc(Cl)c3)c2c1`, for which the half-life is 4 h.

Another data set concerns Mus musculus. In words: Cmax in CD-1 mouse at 10 mg/kg, po measured after 5 mins. Format: ADME, organism-based. Also noted: dose 10 mg/kg, route oral. The settings on record: in vivo.
Regarding `Cc1noc(C)c1-c1ccc2nc(C(=O)NC3CCN(C)CC3)nc(NCc3cccc(Cl)c3)c2c1`, the Cmax came out at 9 ng/mL.

Test system in another data set: not listed separately
Nature of the data set: AUC (0 to infinity) in CD-1 mouse at 10 mg/kg, po. On the set-up: dose 10 mg/kg, time infinity, route oral. The following applies: CD-1, mouse, in vivo. The format is ADME, organism-based. In a few lines: as §1
For `Cc1noc(C)c1-c1ccc2nc(C(=O)NC3CCN(C)CC3)nc(NCc3cccc(Cl)c3)c2c1`, the AUC(0-inf) stood at 54 ng·h/mL.

By Kd is commonly meant the constant that tells how readily two partners part at equilibrium. In general, IC50 refers to the concentration at which inhibition is half-maximal. A low value points to inhibition by little substance. In general, half-life refers to how long it takes for the measured level to halve. A high value points to slow loss. As usually defined, the Cmax is the highest concentration seen after dosing. The term AUC(0-inf) denotes total exposure, with the tail of the curve extrapolated.
